≈ marks a conversion by molar mass, not a printed value.
Assays:
Assay type in all cases: functional
Escherichia coli [1] = experiment: Antibacterial activity against Escherichia coli ATCC 8739 at 2 mg/ml after 24 hrs by agar-well diffusion technique; details: ATCC 8739, 24 h, read-out: DIZ
Method in brief: (§1)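 Agar-well diffusion used MHA seeded with 24 h cultures at 0.5 McFarland (1 × 10^6 CFU/ml). 100 µl of compound (2 mg/ml in DMSO, filter-sterilized) went into each 6 mm well. Plates were incubated upright at 37 ± 1 °C for 24 h, and the inhibition zone diameter was measured in mm. DMSO was the negative control. Values are the mean of three replicates.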

Pseudomonas aeruginosa [2] = experiment: Antibacterial activity against Pseudomonas aeruginosa ATCC 25668 at 2 mg/ml after 24 hrs by agar-well diffusion technique; details: ATCC 25668, 24 h, read-out: DIZ; method in brief: as §1
Staphylococcus aureus [3] = experiment: Antibacterial activity against Staphylococcus aureus ATCC 9144 at 2 mg/ml after 24 hrs by agar-well diffusion technique; details: ATCC 9144, 24 h, read-out: DIZ; method in brief: as §1
Bacillus cereus [4] = experiment: Antibacterial activity against Bacillus cereus ATCC 11778 at 2 mg/ml after 24 hrs by agar-well diffusion technique; details: ATCC 11778, 24 h, read-out: DIZ; method in brief: as §1
Escherichia coli [5] = experiment: Antibacterial activity against Escherichia coli ATCC 8739 after 24 hrs by broth microdilution method; details: ATCC 8739, 24 h
Pseudomonas aeruginosa [6] = experiment: Antibacterial activity against Pseudomonas aeruginosa ATCC 25668 after 24 hrs by broth microdilution method; details: ATCC 25668, 24 h
Staphylococcus aureus [7] = experiment: Antibacterial activity against Staphylococcus aureus ATCC 9144 after 24 hrs by broth microdilution method; details: ATCC 9144, 24 h
Bacillus cereus [8] = experiment: Antibacterial activity against Bacillus cereus ATCC 11778 after 24 hrs by broth microdilution method; details: ATCC 11778, 24 h
Aspergillus terreus [9] = experiment: Antifungal activity against Aspergillus terreus at 10 ug/ml after 7 days by poisoned food technique relative to control
Method in brief: (§2)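 Poisoned food technique with soil-isolated fungi on PDA. Compound from a 1 mg/ml DMSO stock was added to molten agar at 40 ± 2 °C to give 10, 50, 100 or 200 µg/ml. A 6 mm mycelial disc from a 6-day culture was placed centrally, and plates were held at 28 ± 1 °C. Radial growth was measured after 7 days, and % inhibition was calculated against PDA/DMSO control, in triplicate.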

Aspergillus terreus [10] = experiment: Antifungal activity against Aspergillus terreus at 50 ug/ml after 7 days by poisoned food technique relative to control; method in brief: as §2
Aspergillus terreus [11] = experiment: Antifungal activity against Aspergillus terreus at 100 ug/ml after 7 days by poisoned food technique relative to control; method in brief: as §2
Aspergillus terreus [12] = experiment: Antifungal activity against Aspergillus terreus at 200 ug/ml after 7 days by poisoned food technique relative to control; method in brief: as §2
Alternaria alternata [13] = experiment: Antifungal activity against Alternaria alternata at 10 ug/ml after 7 days by poisoned food technique relative to control; method in brief: as §2
Alternaria alternata [14] = experiment: Antifungal activity against Alternaria alternata at 50 ug/ml after 7 days by poisoned food technique relative to control; method in brief: as §2
Alternaria alternata [15] = experiment: Antifungal activity against Alternaria alternata at 100 ug/ml after 7 days by poisoned food technique relative to control; method in brief: as §2
Alternaria alternata [16] = experiment: Antifungal activity against Alternaria alternata at 200 ug/ml after 7 days by poisoned food technique relative to control; method in brief: as §2
Fusarium oxysporum [17] = experiment: Antifungal activity against Fusarium oxysporum at 10 ug/ml after 7 days by poisoned food technique relative to control; method in brief: as §2
Fusarium oxysporum [18] = experiment: Antifungal activity against Fusarium oxysporum at 50 ug/ml after 7 days by poisoned food technique relative to control; method in brief: as §2
Fusarium oxysporum [19] = experiment: Antifungal activity against Fusarium oxysporum at 100 ug/ml after 7 days by poisoned food technique relative to control; method in brief: as §2
Fusarium oxysporum [20] = experiment: Antifungal activity against Fusarium oxysporum at 200 ug/ml after 7 days by poisoned food technique relative to control; method in brief: as §2
Helminthosporium [21] = experiment: Antifungal activity against Helminthosporium sp. at 10 ug/ml after 7 days by poisoned food technique relative to control; method in brief: as §2
Helminthosporium [22] = experiment: Antifungal activity against Helminthosporium sp. at 50 ug/ml after 7 days by poisoned food technique relative to control; method in brief: as §2
Helminthosporium [23] = experiment: Antifungal activity against Helminthosporium sp. at 100 ug/ml after 7 days by poisoned food technique relative to control; method in brief: as §2
Helminthosporium [24] = experiment: Antifungal activity against Helminthosporium sp. at 200 ug/ml after 7 days by poisoned food technique relative to control; method in brief: as §2

| Compound | zone of inhibition at 2000 µg/mL (Escherichia coli [1]) | zone of inhibition at 2000 µg/mL (Pseudomonas aeruginosa [2]) | zone of inhibition at 2000 µg/mL (Staphylococcus aureus [3]) | zone of inhibition at 2000 µg/mL (Bacillus cereus [4]) | MIC (Escherichia coli [5]) | MIC (Pseudomonas aeruginosa [6]) | MIC (Staphylococcus aureus [7]) | MIC (Bacillus cereus [8]) | also measured |
| --- | --- | --- | --- | --- | --- | --- | --- | --- | --- |
| Cc1cc(-c2ccccc2)n2nc(-n3nc(C)cc3-c3ccccc3)cc2n1 | 8 mm | 7.5 mm | 8 mm | 8 mm | 200 µg/mL (≈ 547 µM) | > 200 µg/mL | 200 µg/mL (≈ 547 µM) | 200 µg/mL (≈ 547 µM) | Activity (Aspergillus terreus [9]): 7.4%; Activity (Aspergillus terreus [10]): 13.5%; Activity (Aspergillus terreus [11]): 19.2%; Activity (Aspergillus terreus [12]): 19.7%; Activity (Alternaria alternata [13]): 18.2%; Activity (Alternaria alternata [14]): 20.7%; Activity (Alternaria alternata [15]): 19.5%; Activity (Alternaria alternata [16]): 20.7%; Activity (Fusarium oxysporum [17]): 8.53%; Activity (Fusarium oxysporum [18]): 6.09%; Activity (Fusarium oxysporum [19]): 3.65%; Activity (Fusarium oxysporum [20]): 2.4%; Activity (Helminthosporium [21]): 0%; Activity (Helminthosporium [22]): 0%; Activity (Helminthosporium [23]): 0%; Activity (Helminthosporium [24]): 0% |
| Cc1cc(-c2ccc(Br)cc2)n2nc(-n3nc(C)cc3-c3ccc(Br)cc3)cc2n1 | 8 mm | 8 mm | 8 mm | 8 mm | > 100 µg/mL | > 100 µg/mL | > 100 µg/mL | > 100 µg/mL | – |
| Cc1nn(-c2cc3nc(C)c4c(n3n2)CCC4)c2c1CCC2 | 7 mm | 7 mm | 7 mm | 7 mm | > 400 µg/mL | > 400 µg/mL | 400 µg/mL (≈ 1360 µM) | 400 µg/mL (≈ 1360 µM) | – |
| Cc1cc(-c2cccs2)n2nc(-n3nc(C)cc3-c3cccs3)cc2n1 | 8 mm | 8 mm | 8 mm | 8 mm | 200 µg/mL (≈ 530 µM) | 200 µg/mL (≈ 530 µM) | 200 µg/mL (≈ 530 µM) | > 200 µg/mL | – |
| Cc1ccc(-c2cc(C)nn2-c2cc3nc(C)cc(-c4ccc(C)cc4)n3n2)cc1 | 10.5 mm | 8 mm | 8 mm | 8.5 mm | 50 µg/mL (≈ 127 µM) | 100 µg/mL (≈ 254 µM) | 100 µg/mL (≈ 254 µM) | 100 µg/mL (≈ 254 µM) | – |

Source: ChEMBL document CHEMBL1806357, “A regioselective synthesis of some new pyrazol-1'-ylpyrazolo[1,5-a]pyrimidines in aqueous medium and their evaluation as antimicrobial agents” (2011)
